For assay [1], the system named is HeLa. As to the kind of experiment: Inhibition of autophagic flux in human HeLa cells assessed as increase in LC3-2 level at 100 to 200 uM after 4 to 12 hrs by immunoblot analysis. It is filed as functional, cell-based. An outline of the steps:
(§1)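 HeLa cells grown in DMEM with 10% FBS, 2 mM glutamine and penicillin/streptomycin, preincubated overnight, then exposed to compound at the indicated final concentrations for 4, 8 or 12 h. Whole-cell RIPA lysates run on SDS-PAGE, transferred to PVDF, blocked in 5% nonfat milk, probed with anti-LC3, anti-SQSTM1, anti-Ub, anti-α3 or anti-β-actin, HRP secondary, ECL detection.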

In assay [2] the test system is HeLa. In words: Effect on p62/SQSTM1 protein expression in human HeLa cells at 100 to 200 uM after 4 to 12 hrs by immunoblot analysis. It is filed as functional, cell-based. An outline of the steps: as §1
On the technique in general: A western blot detects proteins with antibodies after separation by electrophoresis.

The test system of assay [3] is HeLa. As to the kind of experiment: Inhibition of autophagic flux in human HeLa cells assessed as increase in LC3-2 level after 4 to 12 hrs by immunoblot analysis. Format: functional, cell-based. An outline of the steps:
as §1

The target in assay [4] is 26S proteasome (Homo sapiens) (UniProt Q99460+P49721+P20618+P28074+P28062+P28065+P28072+O00487+P25786+P25787+P25788+P25789+P28066+P60900+O14818+Q8TAA3+P40306+A5LHX3+P49720+P28070+Q99436+Q16186+P35998+P62191+P43686+P62333+P17980+P62195+Q13200+O43242+O00232+O00231+Q15008+P51665+Q9UNM6+P55036+P48556+P60896). In words: Inhibition of human 26S proteasome using suc-LLVY-AMC as substrate up to 40 mins by fluorescence assay. Format: protein-complex assay. An outline of the steps:
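Purified human 26S proteasomes incubated with compound and fluorogenic substrate suc-LLVY-AMC. Substrate hydrolysis followed as AMC fluorescence (RFU) over time.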

Assay [5] concerns HeLa. As to the kind of experiment: Inhibition of autophagic flux in human HeLa cells assessed as reduction in autolysosome formation by measuring increase in LC3-2 level at 200 uM after 8 hrs in presence of BafA1 by immunoblot analysis. It is filed as functional, cell-based. An outline of the steps: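 HeLa cells grown in normal DMEM to >90% confluence, washed with PBS, then cotreated for 8 h with compound (200 μM) plus bafilomycin A1 (100 nM) in DMEM, or under amino acid depletion in EBSS. Whole-cell RIPA lysates immunoblotted (SDS-PAGE, PVDF, milk block, HRP secondary, ECL); β-actin loading control.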

The test system of assay [6] is HeLa. In words: Inhibition of autophagic flux in human HeLa cells assessed as increase in LC3-2 level at 100 to 200 uM after 4 to 12 hrs by immunoblot analysis.
The subject of assay [7] is HeLa. In words: Effect on polyubiquitin conjugate protein expression in human HeLa cells at 100 to 200 uM after 4 to 12 hrs by immunoblot analysis. It is filed as functional, cell-based. An outline of the steps: as §1
The subject of assay [8] is HeLa. In words: Effect on proteasome subunit alpha-3 protein expression in human HeLa cells at 100 to 200 uM after 4 to 12 hrs by immunoblot analysis. Format: functional, cell-based. An outline of the steps: as §1
Assay [9] concerns HeLa. As to the kind of experiment: Inhibition of autophagic flux in human HeLa cells assessed as DQ-BSA quenching at 200 uM after 4 hrs by DAPI staining based fluorescence microscopic method. It is filed as functional, cell-based. An outline of the steps: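 HeLa cells on glass coverslips loaded with self-quenching BODIPY–BSA (DQ-BSA, 10 μg/mL) for 1 h, PBS-washed, then exposed to DMSO, EBSS or compound (200 μM) for 4 h. Fixed in 4% paraformaldehyde/PBS 15 min, mounted with DAPI-containing medium. Dequenched DQ-BSA puncta in autolysosomes imaged by fluorescence microscopy.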

Active and inactive are the calls of the source. No cut-off for these calls is given here. Non-standard residues stand in square brackets, D forms with d. Residues, ends and D or L forms follow the SMILES beside them. *: point of attachment. Phe(ol) = N[C@H](CO)Cc1ccccc1; Isovaleryl = CC(C)CC(=O)*; Propionyl = CCC(=O)*; Butyryl = CCCC(=O)*

In the case of `CC[C@H](C)[C@H](NC(=O)[C@H](Cc1ccc(O)cc1)NC(=O)CC(C)C)C(=O)N[C@H](CO)CCSC`, in the assay with HeLa [1], the “LC3-II increase (active/not active)” value was “inactive”.

For the compound `CCCC(=O)N[C@@H](Cc1ccccc1)C(=O)N[C@H](C(=O)N[C@H](CO)Cc1ccccc1)[C@@H](C)CC` (Butyryl-Phe-Ile-[Phe(ol)]), the outcome with HeLa [2], in the assay on HeLa [7] and in the assay on HeLa [8] was inactive. The inhibition result in the assay on HeLa [3] is “Dose-dependent effect”. Further, the inhibition result (in [4]; with HeLa [5]) was “inactive” each time. In addition, the inhibition entry in the assay with HeLa [6] and in the assay on HeLa [9] was “Active” each time.

In the case of `CC[C@H](C)[C@H](NC(=O)[C@H](Cc1ccccc1)NC(=O)CC(C)C)C(=O)N[C@H](CO)Cc1ccccc1` (Isovaleryl-Phe-Ile-[Phe(ol)]), the “LC3-II increase (active/not active)” value in the assay on HeLa [1] is “inactive”.

For `CC(C)CC(=O)N[C@@H](Cc1ccccc1)C(=O)N[C@H](C(=O)N[C@H](CO)Cc1ccccc1)C(C)C` (Isovaleryl-Phe-Val-[Phe(ol)]), the result with HeLa [2], in the assay on HeLa [7] and in the assay with HeLa [8] was inactive. In the assay with HeLa [3], the inhibition result is “Dose-dependent effect”. Besides, the inhibition entry (in assay [4]; in the assay on HeLa [5]) was “inactive” in each case. In addition, the inhibition entry in the assay on HeLa [6] and in the assay with HeLa [9] was “Active” each time.

As for `CC[C@H](C)[C@H](NC(=O)[C@H](Cc1ccc(O)cc1)NC(=O)CC(C)C)C(=O)N[C@H](CO)Cc1ccccc1` (Isovaleryl-Tyr-Ile-[Phe(ol)]), in the assay on HeLa [1], the “LC3-II increase (active/not active)” value was “inactive”.

With `CC(C)CC(=O)N[C@@H](Cc1ccc(O)cc1)C(=O)N[C@H](C(=O)N[C@H](CO)Cc1ccccc1)C(C)C` (Isovaleryl-Tyr-Val-[Phe(ol)]), the “LC3-II increase (active/not active)” value in the assay on HeLa [1] was “inactive”.

For the compound `CCC(=O)N[C@@H](Cc1ccc(O)cc1)C(=O)N[C@H](C(=O)N[C@H](CO)Cc1ccccc1)[C@@H](C)CC` (Propionyl-Tyr-Ile-[Phe(ol)]), in the assay with HeLa [1], the “LC3-II increase (active/not active)” value is “inactive”.

Values taken from ChEMBL document CHEMBL4330170, “Acidiphilamides A-E, Modified Peptides as Autophagy Inhibitors from an Acidophilic Actinobacterium, Streptacidiphilus rugosus” (J Nat Prod, 2019).
